Reference: ChEMBL document CHEMBL1123614, “Effects of [(N-alkyl-1,3-dioxo-1H,3H-isoindolin-5-yl)oxy]alkanoic acids, [(N-alkyl-1-oxo-1H,3H-isoindolin-5-yl)oxy]butanoic acids, and related derivatives on chloride influx in primary astroglial cultures” (J Med Chem, 1987)

Key:
Assay type in all cases: functional, organism-based
[1] = species on record: Rattus norvegicus; assay: Reduction of Astrocyte intracellular chloride concentration at 0.1 mM.
Method in brief: (§1)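 Primary rat astrocyte cultures (1–4-day-old Sprague-Dawley pups, oligodendrocytes not removed, >90% astrocytes) grown 3–5 weeks in serum BME. Cells equilibrated 60 min at 37 °C in chloride-HCO3 Hepes medium. Cells washed with ice-cold 0.32 M sucrose. Counts, minus time-0 background, normalized to Lowry protein. Reported as % of vehicle control ± SD, n = 4.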

[2] = species on record: Rattus norvegicus; assay: Reduction of Astrocyte intracellular chloride concentration at 0.05 mM.; method in brief: as §1
[3] = species on record: Rattus norvegicus; assay: Reduction of Astrocyte intracellular chloride concentration at 1 mM.; method in brief: as §1
[4] = species on record: Rattus norvegicus; assay: Reduction of Astrocyte intracellular chloride concentration at 0.05 mM; No data.; method in brief: as §1
[5] = species on record: Rattus norvegicus; assay: Reduction of Astrocyte intracellular chloride concentration at 0.01 mM.; method in brief: as §1
[6] = 0.5 mM, in the assay text read “0.5 mM” for “0.05 mM”

Compound `O=C(O)CCCOc1cc2c(cc1Cl)C(=O)N(C1CCCC1)C2` has a Concentration [1] of 115%.
`O=C(O)CCCOc1ccc2c(c1)C(=O)N(CCCO)C2=O` showed a Concentration ([2]; 0.05 mM) of 83% and a Concentration [1] of 75%.
Work on `CCCCCCN1C(=O)c2ccc(OCCCC(=O)O)cc2C1=O` yielded a Concentration [2, 6] of 118% and a Concentration [1] of 109%.
For `O=C(O)CCCOc1ccc2c(c1Cl)C(=O)N(C1CCCC1)C2=O`, the Concentration [1] was 107%.
With `CN1C(=O)c2ccc(OCCCC(=O)O)cc2C1=O` the Concentration ([2]; 0.05 mM) was 118% and the Concentration [1] was 90%.
Compound `CCCCN1C(=O)c2cc(Cl)c(OCCCC(=O)O)cc2C1=O` has a Concentration [2, 6] of 81% and a Concentration [1] of 95%.
Compound `CCCN1Cc2cc(OCCCC(=O)O)ccc2C1=O` has a Concentration ([2]; 0.05 mM) of 76% and a Concentration [1] of 98%.
For `O=C(O)COc1ccc2c(c1)C(=O)N(C1CCCC1)C2=O`, the Concentration ([2]; 0.05 mM) was 92% and the Concentration [1] was 91%.
With `O=C(O)COc1ccc2c(c1)C(=O)N(C1CCCCC1)C2=O` the Concentration ([2]; 0.05 mM) was 87% and the Concentration [1] was 94%.
Work on `O=C(O)CCCOc1ccc(C(=O)NC2CCCC2)cc1Cl` yielded a Concentration [1] of 83%.
Work on `CCN1Cc2cc(OCCCC(=O)O)ccc2C1=O` yielded a Concentration [3] of 57%, a Concentration [2, 6] of 67% and a Concentration [1] of 67%. For the same compound, the Concentration [4] was 93% and the Concentration [5] was 109%.
`CCCN1C(=O)c2ccc(OCCCC(=O)O)cc2C1=O` showed a Concentration ([2]; 0.05 mM) of 80% and a Concentration [1] of 67%.
`CCCCN1C(=O)c2cc(OCCCC(=O)O)c(Cl)c(Cl)c2C1=O` gave a Concentration [2, 6] of 74% and a Concentration [1] of 86%.
`CCCCN1Cc2cc(OCCCC(=O)O)ccc2C1=O` gave a Concentration ([2]; 0.05 mM) of 76% and a Concentration [1] of 97%.
In the case of `CCCN1C(=O)c2ccc(OCC(=O)O)cc2C1=O`, the Concentration ([2]; 0.05 mM) is reported as 110% and the Concentration [1] is reported as 103%.
With `CCCCCN1C(=O)c2ccc(OCCCC(=O)O)cc2C1=O` the Concentration ([2]; 0.05 mM) was 77% and the Concentration [1] was 85%.
`NS(=O)(=O)c1cc(C(=O)O)c(NCc2ccco2)cc1Cl` was tested, and the Concentration [3] was 21% and the Concentration [1] was 79%.
`CCCN1C(=O)c2cc(OCCCC(=O)O)c(Cl)c(Cl)c2C1=O` showed a Concentration [2, 6] of 89% and a Concentration [1] of 74%.
`CCN1C(=O)c2cc(OCCCC(=O)O)c(Cl)c(Cl)c2C1=O` gave a Concentration [2, 6] of 83% and a Concentration [1] of 103%.
With `CN(C(=O)c1ccc(OCCCC(=O)O)c(Cl)c1Cl)C1CCCC1` the Concentration [1] was 79%.
Work on `C=C(CC)C(=O)c1ccc(OCC(=O)O)c(Cl)c1Cl` yielded a Concentration [1] of 78%.
Work on `CCN1C(=O)c2ccc(OCCCC(=O)O)cc2C1=O` yielded a Concentration ([2]; 0.05 mM) of 76% and a Concentration [1] of 104%.
Compound `O=C(O)CCCOc1ccc2c(c1)C(=O)N(C1CCCC1)C2=O` has a Concentration [1] of 101%.
With `O=C(O)CCCOc1ccc2c(c1)C(=O)N(C1CCCCC1)C2=O` the Concentration [1] was 105%.
Compound `O=C(O)CCCOc1ccc(C(=O)NC2CCCC2)c(Cl)c1Cl` has a Concentration ([2]; 0.05 mM) of 78% and a Concentration [1] of 93%.
For `O=C(O)CCCOc1ccc2c(c1)C(=O)NC2=O`, the Concentration ([2]; 0.05 mM) was 88% and the Concentration [1] was 93%.
`O=C(O)CCCOc1ccc(C(=O)NC2CCCC2)cc1Br` showed a Concentration [1] of 74%.
`CN1Cc2cc(OCCCC(=O)O)ccc2C1=O` showed a Concentration [1] of 84%.
In the case of `O=C(O)CCCOc1ccc2c(c1)C(=O)N(CCCCO)C2=O`, the Concentration ([2]; 0.05 mM) is reported as 101% and the Concentration [1] is reported as 106%.
In the case of `O=C(O)CCCOc1cc2c(cc1Cl)C(=O)N(C1CCCC1)C2=O`, the Concentration [1] is reported as 111%.
`CCCCN1C(=O)c2ccc(OCCCC(=O)O)cc2C1=O` showed a Concentration ([2]; 0.05 mM) of 69% and a Concentration [1] of 88%.
In the case of `CN1C(=O)c2cc(OCCCC(=O)O)c(Cl)c(Cl)c2C1=O`, the Concentration [1] is reported as 91%.
For `O=C(O)CCCOc1cc2c(c(Cl)c1Cl)C(=O)N(C1CCCC1)C2=O`, the Concentration [1] was 97%.
With `O=C(O)CCCOc1c(Cl)cc2c(c1Cl)C(=O)N(C1CCCC1)C2=O` the Concentration [1] was 94%.
